Data on four molecules can be found in publication PMC11929782 (Scientific Reports, 2025).

One data set deals with T1, IL17RC (Homo sapiens, UniProt Q8NAC3).
T1 sequence (Q8NAC3 21-791): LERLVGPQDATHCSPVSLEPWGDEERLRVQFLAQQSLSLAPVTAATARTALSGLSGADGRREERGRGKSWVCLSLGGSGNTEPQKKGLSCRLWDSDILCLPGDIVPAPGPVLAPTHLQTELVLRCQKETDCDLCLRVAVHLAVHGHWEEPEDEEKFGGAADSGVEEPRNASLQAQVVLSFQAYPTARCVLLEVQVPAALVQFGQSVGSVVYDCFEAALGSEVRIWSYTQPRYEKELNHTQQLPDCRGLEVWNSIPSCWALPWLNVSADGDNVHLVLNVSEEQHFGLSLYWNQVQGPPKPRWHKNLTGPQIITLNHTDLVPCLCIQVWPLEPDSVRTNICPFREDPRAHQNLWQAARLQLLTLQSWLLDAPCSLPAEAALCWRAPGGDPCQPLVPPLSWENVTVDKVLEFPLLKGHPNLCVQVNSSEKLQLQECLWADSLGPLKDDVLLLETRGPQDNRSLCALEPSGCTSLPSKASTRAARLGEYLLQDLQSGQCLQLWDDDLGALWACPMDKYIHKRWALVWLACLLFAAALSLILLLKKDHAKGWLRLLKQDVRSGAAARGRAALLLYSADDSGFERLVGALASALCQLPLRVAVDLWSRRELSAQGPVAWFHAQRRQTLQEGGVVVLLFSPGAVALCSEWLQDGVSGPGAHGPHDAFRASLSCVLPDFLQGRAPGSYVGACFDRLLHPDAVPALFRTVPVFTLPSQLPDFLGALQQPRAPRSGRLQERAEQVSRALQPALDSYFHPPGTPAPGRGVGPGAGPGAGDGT
The data set can be described thus: ELISA binding assay, IL17RC. The settings on record: read at 450 nm. (An ELISA detects its analyte on a solid surface through an enzyme-linked reagent.)

The test system of another data set is THP-1 cells. Nature of the data set: Cytotoxicity, CCK-8 assay. Particulars: THP-1, normal and IL17RA-deficient cells, varying concentrations, 24 h. Format: cell-based, human. Summed up: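 THP-1 cells were cultured in RPMI1640 (0.05 mM β-mercaptoethanol, 10% FBS). They were made into M1 macrophages with 100 ng/ml PMA for 120 h, then 1 µg/ml LPS plus 20 ng/ml IFNγ for 24 h. IL17RA was knocked down by siRNA, with cells harvested at 48 h. Normal and knockdown cells (1 × 10⁴ cells/ml) received test compound at varied concentrations for 24 h. CCK-8 for 4 h; A450. Mean ± SEM, ≥3 independent experiments.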
Background: Formazan colour is commonly taken as a measure of viable cells.

The test system of a further data set is RAW264.7 cells. The data set can be described thus: Cytotoxicity, CCK-8 assay. Particulars: RAW264.7, normal and IL17RA-deficient cells, varying concentrations, 24 h. Format: cell-based, murine. Summed up: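 RAW264.7 cells were cultured in RPMI1640 (0.05 mM β-mercaptoethanol, 10% FBS) and polarized to M1 with 1 µg/ml LPS plus 20 ng/ml IFNγ for 24 h. IL17RA was knocked down by siRNA transfection, with cells harvested at 48 h. Normal and knockdown cells (1 × 10⁴ cells/ml) were treated 24 h with varied test compound concentrations. CCK-8 was added for 4 h, then absorbance read at 450 nm. Mean ± SEM, ≥3 independent experiments.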

For another data set, the system named is HaCaT cells. The data set can be described thus: Cytotoxicity, CCK-8 assay. It counts as cell-based, human. Particulars: normal and IL17RA-deficient cells, varying concentrations, 24 h. Summed up: (§1)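 HaCaT and NIH3T3 cells were grown in DMEM with 10% FBS at 37 °C and 5% CO2. IL17RA was knocked down with siRNA and Lipofectamine 2000, and cells were harvested 48 h post-transfection. Normal and knockdown cells were seeded at 1 × 10⁴ cells/ml and exposed to a range of test compound concentrations for 24 h. CCK-8 was added for 4 h and absorbance read at 450 nm. Mean ± SEM, ≥3 independent experiments.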

For another data set, the system named is NIH3T3 cells. Nature of the data set: Cytotoxicity, CCK-8 assay. The settings on record: NIH3T3, normal and IL17RA-deficient cells, varying concentrations, 24 h. It counts as cell-based, murine. An outline of the steps:
as §1

A further data set deals with IL17A (Homo sapiens, UniProt Q16552). Nature of the data set: ELISA binding assay, IL17A. The settings on record: read at 450 nm.
IL17A, sequence (Q16552 24-155, species assumed): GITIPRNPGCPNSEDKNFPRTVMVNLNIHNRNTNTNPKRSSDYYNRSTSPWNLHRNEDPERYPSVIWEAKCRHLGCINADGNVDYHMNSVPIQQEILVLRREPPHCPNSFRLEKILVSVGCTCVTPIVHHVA
The target in the next data set is T2, IL17F (Homo sapiens, UniProt Q96PD4).
T2 sequence (Q96PD4 31-163): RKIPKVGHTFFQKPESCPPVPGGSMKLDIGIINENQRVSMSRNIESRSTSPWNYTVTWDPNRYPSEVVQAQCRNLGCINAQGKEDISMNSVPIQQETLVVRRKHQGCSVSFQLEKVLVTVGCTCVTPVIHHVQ
Nature of the data set: ELISA binding assay, IL17F. Particulars: read at 450 nm.

For data set [1] the following is noted: patients, long-term studies; cited from earlier work.
In data set [2] the target is T3, Human IL17RA protein (human, UniProt Q96F46 33-320). Nature of the data set: SPR. Background: Surface plasmon resonance follows binding to a sensor surface in real time, without labels.
The target in data set [3] is T3, Human IL17RA protein. Nature of the data set: MST.

Ends that are not written are not given here.

In the case of ASPVIYHL-NH2 [AL-8(0)], the “EC50 for binding to IL17RC” value at IL17RC is recorded as “no measurable”. For the same molecule, the “Cytotoxicity (cell viability, CCK-8)” value with THP-1 cells, in the data set with RAW264.7 cells, in the data set on HaCaT cells and in the data set on NIH3T3 cells was “not directly cytotoxic” each time. The “EC50 for binding to IL17A” value on IL17A is recorded as “no measurable”. Also, the “EC50 for binding to IL17F” value on IL17F was “no measurable”.

Regarding Ixekizumab, the Immunogenicity entry in data set [1] is recorded as “variable immunogenicity”.

As for Secukinumab, the ADA incidence rate in data set [1] is below 1%.

B1: AL-8(0) (peptide)
peptide: ASPVIYHL-NH2
B1: the Kd (commonly the equilibrium constant for the complex coming apart) with Human IL17RA protein [2] stood at 83 nM; with Human IL17RA protein [3], 89 nM.
